Measurements from different studies.
Each line is one published result; the experiments were not run side by side.
Target: Cyclin-dependent kinase-like 5 (CDKL5, Homo sapiens, UniProt O76039)
Sequence (O76039 1-960, as in one of the studies): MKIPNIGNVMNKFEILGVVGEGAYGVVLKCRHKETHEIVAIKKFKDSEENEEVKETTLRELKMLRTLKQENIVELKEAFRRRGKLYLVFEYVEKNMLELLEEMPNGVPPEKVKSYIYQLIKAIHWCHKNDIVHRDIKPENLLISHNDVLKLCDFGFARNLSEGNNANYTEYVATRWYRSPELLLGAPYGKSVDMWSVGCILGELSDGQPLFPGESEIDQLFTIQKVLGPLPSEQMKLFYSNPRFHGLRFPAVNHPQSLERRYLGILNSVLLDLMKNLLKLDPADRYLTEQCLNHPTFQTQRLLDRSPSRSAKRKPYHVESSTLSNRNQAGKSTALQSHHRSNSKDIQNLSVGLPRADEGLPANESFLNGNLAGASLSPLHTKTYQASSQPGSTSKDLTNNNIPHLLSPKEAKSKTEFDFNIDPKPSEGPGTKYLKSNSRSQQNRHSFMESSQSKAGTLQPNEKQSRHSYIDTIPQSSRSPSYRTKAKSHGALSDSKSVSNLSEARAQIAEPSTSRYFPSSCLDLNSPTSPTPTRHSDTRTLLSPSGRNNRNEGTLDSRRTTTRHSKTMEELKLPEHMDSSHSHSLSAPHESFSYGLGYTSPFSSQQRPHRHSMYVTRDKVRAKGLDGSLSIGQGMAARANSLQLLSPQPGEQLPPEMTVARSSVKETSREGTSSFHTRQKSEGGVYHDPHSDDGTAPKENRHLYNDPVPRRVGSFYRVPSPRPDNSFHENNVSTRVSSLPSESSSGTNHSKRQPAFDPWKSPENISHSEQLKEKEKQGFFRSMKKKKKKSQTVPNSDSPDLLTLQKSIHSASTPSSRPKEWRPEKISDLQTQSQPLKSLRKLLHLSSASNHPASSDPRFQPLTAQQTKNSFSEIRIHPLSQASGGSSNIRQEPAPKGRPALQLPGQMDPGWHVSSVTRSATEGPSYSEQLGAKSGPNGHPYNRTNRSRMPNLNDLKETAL

SMILES | test | setting | remaining binding
C[C@H](c1ccc(F)cc1)N(Cc1cccc(C(=O)O)c1)C(=O)c1cnc2ccccc2c1 | binding, competition with immobilised ligand | 1 µM | 100%
N[C@H]1CCN(c2nccc(-c3cnn4ncccc34)n2)C1 | binding | 1 µM | 100%
CNCc1ccccc1-c1csc([C@@H](C)Nc2nc(C)nc3cc(OC)c(OC)cc23)c1 | cell-free assay, competition with immobilised ligand | 1 µM | 94%
O=C(c1ccc(Nc2ncc(Cl)c(-c3cc4ccccc4s3)n2)cc1)N1CCC(N2CCCC2)CC1 | binding, competition with immobilised ligand | 1 µM | 32%
O=C(NS(=O)(=O)c1ccc(NCC2CCOCC2)c([N+](=O)[O-])c1)c1ccc(N2CCN(Cc3ccc(C(F)(F)F)cc3-c3ccc(Cl)cc3)CC2)cc1Oc1cnc2[nH]ccc2c1 | cell-free assay, competition with immobilised ligand | 1 µM | 74%
O=C(NCCCN1CCOCC1)c1ccc(Nc2nccc(-c3cc4ccccc4s3)n2)cc1 | binding, competition with immobilised ligand | 1 µM | 40%
CN(c1nccc(-c2cnn3ncccc23)n1)C1CC1 | binding | 1 µM | 100%
CCN1CCN(Cc2ccc(C(=O)Nc3ccc(C)c(Oc4ccc5c(c4)CC(=O)N5)c3)cc2C(F)(F)F)CC1 | binding, competition with immobilised ligand | 1 µM | 100%
CC(C)CC(=O)N1CCc2nc(-c3ccc(Br)cc3)nc(N(C)Cc3ccccc3)c2C1 | cell-free assay, competition with immobilised ligand | 0.1 µM | 100%
CN(C)c1nccc(-c2cnc3ncccn23)n1 | binding | 1 µM | 88%
C[C@@H](c1ccc(-n2cnc3c(N)ncnc32)cc1)N1CCc2nn(C)c(Cc3ccccc3)c2C1=O | binding, competition with immobilised ligand | 0.1 µM | 71%
CS(=O)(=O)N1CCCC(NC(=O)[C@H](CCC2CCCCC2)NC(=O)c2ccc(CNc3ncnc4c3nnn4-c3ccccc3)cc2)C1 (some centres unmarked) | cell-free assay, competition with immobilised ligand | 0.1 µM | 100%
O=C(Nc1c[nH]nc1C(=O)NC1CCNCC1)c1cc(F)cc(F)c1 | binding, competition with immobilised ligand | 1 µM | 0.2%
F[C@@H]1CCN(c2nccc(-c3cnn4ncccc34)n2)C1 | binding | 1 µM | 100%
Nc1ncc2c(n1)-c1c([nH]c3ccc(C#CC4CC4)cc13)CCCC2 | binding, competition with immobilised ligand | 1 µM | 90%
COc1cnc(Nc2cccc(S(N)(=O)=O)c2)nc1N1CCN(c2ccccc2)CC1 | binding, competition with immobilised ligand | 1 µM | 72%
Cc1cnn2ncc(-c3ccnc(N(C)C)n3)c2c1 | binding | 1 µM | 86%
CC1=C(C#N)C(c2ccc3c(c2)c(NC(=O)c2ccccc2C)nn3C)C(C#N)=C(C)N1 | binding, competition with immobilised ligand | 1 µM | 79%
O=C(c1ccc(Nc2ncc(Cl)c(-c3ccc(Cl)s3)n2)cc1)N1CCC(N2CCCC2)CC1 | binding, competition with immobilised ligand | 1 µM | 26%
C[C@H]1CCN(c2nccc(-c3cnn4ncccc34)n2)C1 | binding | 1 µM | 100%
